Screening data from PubChem.
HUVEC inhibit – inhibitors of human endothelial cell proliferation; AID 648; actives 1.1% (n = 86,000); viability, % at 10 µM (by protocol); HUVEC proliferation, CellTiter-Glo luminescence, 72 h; active compounds read low;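 active = viability at or below 30%; inactive = viability above 30%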;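 note: 100% = median luminescence of DMSO-only cell control wells on each plate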
H69AR inhibit – growth inhibitors of human H69AR lung tumor cells; H69AR lung tumor viability, ATP luminescence, 72 h; active compounds read low; viability, % at 10 µM; actives 6% (n = 85,000); AID 598;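 active = viability at or below 40%; inactive = viability above 40%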;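 note: multidrug resistant small cell line overexpressing MRP-1 efflux transporter; 100% = mean luminescence of untreated control wells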
E coli WT exp – blocks growth of wild type E. coli BW25113 | OD600 absorbance | AID 710 | growth inhibition, % at 100 µM | actives 0.15% (n = 98,000);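 active = growth inhibition above about 50% at one test dose, limit read from the data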;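 note: growth measured after 20 h incubation at 37 °C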
Jurkat tox 60K – cytotoxicity toward Jurkat cells | Jurkat E6.1 viability, ATP luminescence, 48 h | inhibition, % at 4 µM | actives 1.2% (n = 56,000) | AID 463;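 active = inhibition above the mean inhibition of all tested compounds plus 3 SD, cut at about 28% in these data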
Fibroblast inh – blocks proliferation of human lung fibroblasts | viability, % at 10 µM | actives 1.1% (n = 85,000) | LL 47 human lung fibroblast viability, ATP luminescence; active compounds read low;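 active = viability at or below 50% in the single dose screen; inactive = viability above 50%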;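 note: compound exposure lasted 72 h before the ATP readout; 100% = median luminescence of untreated cell-only wells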
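Test system: LL 47 human lung fibroblasts / Incubation: 72 h compound exposure at 37 °C after overnight plating / Technique: luminescent ATP detection, CellTiter-Glo / Compound dosing: 0.1% DMSO in all compound wells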
Ecoli tolC – blocks growth of E. coli BW25113 tolC mutant | OD615 | actives 2.2% (n = 65,000) | growth inhibition, % at 10 µM (by protocol) | AID 573;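 active = growth inhibition at or above a cutoff equal to the mean over every tested compound plus 3 SD, cut at about 60% in these data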;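 note: growth measured after 20 h incubation at 37 °C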
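test system = E. coli BW25113 ΔtolC::kan bacteria | medium = LB with kanamycin 50 µg/mL | signal = OD at 615 nm | schedule = 37 °C, 20 h exposure | evaluation = % inhibition of E. coli growth | compound dosing = one dose of 10 µM final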
Active calls of the source: *; x = not tested or not shown. Sampled rows, rich in hits. Any-hit rate of the full collection: about 6.4%.

SMILES	HUVEC inhibit	H69AR inhibit	E coli WT exp	Jurkat tox 60K	Fibroblast inh	Ecoli tolC
O=C(Nc1nnc(-c2ccco2)s1)c1ccccc1	93	101	-14	1	102	-8
Cc1cc(NC(=O)COC(=O)C(Nc2ccc(C(F)(F)F)cc2Cl)C(C)C)no1 (centres undefined)	13*	75	1	6	92	91*
O=C(Nc1nnc(-c2cccs2)o1)c1ccco1	100	80	6	6	97	-1
COc1ccccc1N1CCN(C(=O)C2CC=CCC2C(=O)O)CC1 (centres undefined)	95	101	4	-2	96	-6
O=S(=O)(c1ccc(Cl)c(Cl)c1)c1snnc1-c1ccccc1	3.6*	-0.2*	6	x	4.8*	x
O=C(Nc1ccc(-c2csc(-c3ccccc3)n2)cc1)c1ccccc1	x	x	-12	x	x	x
CCn1c(-c2ccc(N)cc2)nc2ccccc21	90	101	11	-17	106	-3
CCCCOc1nc(N)nc(-c2ccccc2)n1	104	92	-2	0	93	7
COc1cccc(N2CCN(c3ncnc4c3[nH]c3ccc(F)cc34)CC2C)c1 (centres undefined)	2.3*	4.0*	-14	x	1.9*	-1
COCCN1C(=O)C(=O)/C(=C(/O)c2cccc(OC)c2)C1c1ccco1 (centres undefined)	99	103	0	x	105	-13
O=C(CN1CCCCC1)Nc1ccc(S(=O)(=O)N2CCOCC2)cc1	95	95	-2	x	116	x
N#Cc1c(C(F)(F)F)cc(-c2ccccc2)nc1SCc1nc(N)nc(N2CCOCC2)n1	63	21*	-1	-6	75	0
Cc1ccc(Cn2nnc3c(=O)[nH]c(C4CCN(C(=O)c5cccs5)CC4)nc32)cc1	83	84	1	7	94	14
COc1ccc(-n2c(SC3CCOC3=O)nc3ccccc3c2=O)cc1OC (centres undefined)	94	92	1	8	x	-1
COC(CNc1cc(=O)oc2ccccc12)OC	103	89	1	x	105	x
CC1=NN(S(=O)(=O)c2ccc(F)cc2)C(=O)c2ccccc2O1	91	99	0	x	99	x
O=C(CNC1CCCCCC1)Nc1ccc(N2CCCC2)cc1	x	x	4	x	x	x
Cc1ccc2c(c1)C(=O)CCN2	97	93	-4	x	102	x
O=C(Nc1ccc(Oc2ccc(NC(=O)c3ccco3)c(NC(=O)c3ccco3)c2)cc1)c1ccco1	83	77	-13	-6	102	17
COc1cccc(C(=O)NCC2CCN(c3ccc(S(=O)(=O)N4CCOCC4)cc3)CC2)c1	86	30*	-15	11	92	3
CC(Cc1cccs1)NC(=O)Nc1ccc(Cl)cc1 (centres undefined)	x	x	10	x	x	x
COc1cc(NS(=O)(=O)c2ccc(NC(=S)NC(=O)CC(C)C)cc2)nc(OC)n1	83	92	x	x	99	x
Fc1ccc(/C=C2\CCCC3=C2Nc2ncnn2C3c2ccc(F)cc2)cc1 (centres undefined)	37	22*	-8	x	56	x
Cc1cc(-c2nnc3n2N=C(c2ccc(-c4ccccc4)cc2)CS3)n[nH]1	28*	3.9*	-4	-1	60	92*
Oc1ccc(COCc2ccccc2)c2cccnc12	49	1.6*	29	68*	14*	22
SMILES	HUVEC inhibit	H69AR inhibit	E coli WT exp	Jurkat tox 60K	Fibroblast inh	Ecoli tolC
Cc1csc2ncc(C(=O)N3c4ccccc4CC3C)c(=O)n12 (centres undefined)	90	93	3	x	91	x
C(=C\c1ccccc1)/CN1CCN(Cc2ccc3c(c2)OCCO3)CC1	x	x	6	1	x	-1
CCn1c(SCC(=O)Nc2nc(C)c(C)s2)nnc1-c1ccco1	96	103	-5	-5	103	x
O=C(Nc1ccc2c(c1)OCO2)c1cnn2c(C(F)(F)F)cc(-c3ccco3)nc12	66	27*	-16	12	53	0
Cc1ccc(CNc2ccc3c(c2)OCO3)c(C)c1	61	30*	0	9	95	22
O=C(Cc1ccc(Cl)cc1)Nc1ccc2oc(-c3ccncc3)nc2c1	18*	32*	-12	0	8.1*	24
Cc1ccc(C(=O)NC(=S)Nc2cccc3nsnc23)cc1	x	x	-10	x	x	x
CC(C)n1c(Nc2ccccc2)nc2ccccc21	97	98	6	1	98	-3
Cc1nn(CC(=O)O)c(=O)c2ccccc12	101	105	-4	x	100	x
COc1ccc(-c2nnc(SCC(=O)N3CCCC3)o2)cc1OC	96	99	x	0	100	-3
O=C1CC(C(=O)Nc2ccc(O)c(C(=O)O)c2)C(c2ccccc2)O1 (centres undefined)	89	107	1	-6	96	-4
CCOc1cc(S(=O)(=O)N2CC=C(c3ccc(F)cc3)CC2)c(OCC)cc1-n1cnnn1	63	12*	-22	-8	48*	6
N#Cc1c(NCCN)nc(NCc2ccccc2)c2c1CCN(Cc1ccccc1)C2	18*	47	x	x	83	14
Cc1cc(C)c2cc(C(c3nnnn3C3CCCC3)N3CCOCC3)c(=O)[nH]c2c1 (centres undefined)	99	36*	1	2	97	x
COc1ccc(Br)cc1CNC(=O)CCc1nc(-c2ccc(C)cc2)no1	85	78	-8	11	83	-8
O=C(c1ccc(Cl)c(S(=O)(=O)NCc2ccco2)c1)N1CCN(c2ccccc2F)CC1	73	21*	-10	x	81	x
Cc1cc(C)c(NC(=O)CN2C(=O)NC3(CCCCC3)C2=O)c(Cl)c1	81	29*	0	-6	88	1
O=C(Nc1nc2ccccc2n1CCOc1ccc(Cl)cc1)c1ccco1	56	53	1	24	59	77*
Clc1ccc2c(NCc3ccco3)ncnc2c1	84	86	14	x	91	x
c1ccc(CN2CCN(c3ncnc4c3[nH]c3ccccc34)CC2)cc1	44	46	14	x	72	43
CC(C)(C)c1nc2sc3c(c2c(=O)o1)CCCC3	112	102	-2	x	104	x
CC(C)(C)c1ccc(C(=O)Nc2ccc(NC(=O)c3ccco3)cc2)cc1	43	33*	-2	x	28*	x
O=C1CCC(=O)N1CCC(c1ccc(F)cc1)c1ccco1 (centres undefined)	90	85	-5	5	95	-1
Nc1c(C(=O)C2CC2)sc2nc(-c3cccs3)cc(C(F)(F)F)c12	32	12*	-10	x	101	x
Cc1ccc(C(=O)n2c3ccccc3c3ccccc32)cc1	53	18*	-11	x	46*	x
COc1ccc(-c2nn(C)c(=O)c3ccccc23)cc1NC(=O)Cn1nc(C)c2ccccc2c1=O	84	3.3*	-4	13	87	15
